Lmaj promast: reduces viability of Leishmania major promastigotes | 9% of 200,000 active | resazurin fluorescence viability | AID 1063 | inhibition, % at 10 µM; in the data active = inhibition above about 50%;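 note: promastigotes grown with compound for 44 hours at 28 °C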
PMI act: phosphomannose isomerase (human) activation; purified human PMI, coupled resazurin fluorescence, 20 min; hits give high values; 1 = vehicle control, 0 substrate-free wells; activation factor at 20 µM; 0.005% of 190,000 active; AID 1214;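 active = activation factor of 2 or more at 20 µM, relative to plate controls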
Target sequence (P34949 whole entry, looked up): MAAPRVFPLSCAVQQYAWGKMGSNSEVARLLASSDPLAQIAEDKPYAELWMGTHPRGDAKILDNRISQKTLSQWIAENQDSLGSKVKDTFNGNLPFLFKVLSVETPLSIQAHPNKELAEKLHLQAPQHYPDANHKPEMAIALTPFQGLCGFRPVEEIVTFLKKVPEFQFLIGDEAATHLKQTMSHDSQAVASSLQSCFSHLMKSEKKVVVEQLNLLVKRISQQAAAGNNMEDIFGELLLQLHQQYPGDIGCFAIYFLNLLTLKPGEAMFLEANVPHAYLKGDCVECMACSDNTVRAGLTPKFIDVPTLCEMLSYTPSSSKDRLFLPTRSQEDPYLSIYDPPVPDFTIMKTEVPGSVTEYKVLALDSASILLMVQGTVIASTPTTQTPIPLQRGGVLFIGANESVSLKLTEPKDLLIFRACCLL
Calpain2 inh: inhibitors of pig calpain II; purified calpain II, fluorogenic peptide substrate, 30 min; inhibition, % at 16 µM; 0.37% of 220,000 active;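 active = inhibition above about 50%, limit read from the data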
PMI act hi M6P: PMI (human) activation, high substrate | 0.34% of 190,000 active | P34949 | activation factor at 20 µM | coupled PMI enzyme assay, resazurin fluorescence, 20 min; hits give high values; 1 = untreated enzyme, 0 = substrate-free blank | AID 1216;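 active = activation factor of 2 or more at 20 µM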
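Material: human phosphomannose isomerase with PGI, G6PDH, diaphorase coupling enzymes / Reagent: Man-6-P substrate 1.0 mM / Dosing: single compound dose of 20 µM, 1% DMSO final / Incubation: enzyme reaction with compound 20 min at room temperature / Signal: resorufin fluorescence (Ex 544/Em 590 nm) from resazurin via diaphorase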
WT yeast gro inh: growth inhibition of WT yeast, mitochondrial fusion screen | mitochondrial fusion phenotypic screen, WT strain | inhibition, % at 10 µM | 2.1% of 190,000 active | AID 1362; in the data active = inhibition above about 58%; tested in S. cerevisiae
Rad51 HR inh: blocks human Rad51 in homologous recombination; 0.085% of 200,000 active; Q06609; hRad51 DNA strand exchange, fluorescence dequenching; inhibition, % at 10 µM;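 active = inhibition above 40% at the single screening dose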;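 note: 0% = DMSO control wells and 100% = blanks with heterologous ssDNA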
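material = hRad51 filaments on single-stranded DNA | timing = filaments 15 min 37 °C, then compound 30 min | signal = FRET fluorescence dequenching, excitation 485 nm, emission 520 nm | benchmarks = control wells and blank wells on each plate | evaluation = percent inhibition relative to plate controls and blanks | compound = 10 µM final, single point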
Active calls of the source: *. An excerpt weighted towards active compounds, which were near 9.8% of everything screened.

O=C(c1cc2ccccc2o1)N1CCCC1 was read as Lmaj promast -2, PMI act 0.9, Calpain2 inh 17, PMI act hi M6P 1, WT yeast gro inh 22 and Rad51 HR inh -7.
Screening Cc1nn(-c2nnc(NCc3ccccc3)nn2)c(C)c1Br returned Lmaj promast 84*, PMI act 0.9, Calpain2 inh 24, PMI act hi M6P 0.6, WT yeast gro inh 20 and Rad51 HR inh -6.
`O=C1CN(C(=O)c2ccc(Br)o2)C(c2ccccc2)c2cc(Cl)ccc2N1` (centres undefined) gave Lmaj promast 87*, PMI act 1, Calpain2 inh -13, PMI act hi M6P 1.1, WT yeast gro inh 22 and Rad51 HR inh -1.
For CCOCCCNCc1ccc(OCCC(C)C)c(OC)c1 the results were Lmaj promast 85*, PMI act 1.1, Calpain2 inh 10, PMI act hi M6P 1.1 and WT yeast gro inh 1.
`Cc1ccc(C)c(NC(=O)CSc2nnc(-c3n[nH]c4ccccc34)o2)c1` gave Lmaj promast 60*, PMI act 0.9, Calpain2 inh 7, PMI act hi M6P 0.9, WT yeast gro inh -2 and Rad51 HR inh 5.
For CN(Cc1cn(C)nc1-c1ccc(Oc2ccccc2)cc1)Cc1cnc2ccccn12 the results were Lmaj promast 78*, PMI act 0.8, Calpain2 inh -8, PMI act hi M6P 0.9 and WT yeast gro inh 47.
COc1ccc(-c2nn(-c3ccccc3)cc2/C=N/N=C(N)N)cc1OC was read as Lmaj promast 46, PMI act 0.9, Calpain2 inh -41, PMI act hi M6P 0.9, WT yeast gro inh -1 and Rad51 HR inh 12.
Screening CCOc1cccc(OCCOCCN2CCCC2)c1 returned Lmaj promast -6, PMI act 0.9, Calpain2 inh -9, PMI act hi M6P 1, WT yeast gro inh -7 and Rad51 HR inh -2.
`CC(/C=C/c1ccccc1F)=N\NC(=O)c1cccc(F)c1` gave Lmaj promast 90*, PMI act 1.1, Calpain2 inh -22, PMI act hi M6P 1.1, WT yeast gro inh 19 and Rad51 HR inh -5.
`CC(C)(C)c1ccc(C(=O)CC(=O)c2cc(Cl)ccc2O)cc1` gave Lmaj promast 99*, PMI act 1.1, Calpain2 inh -91, PMI act hi M6P 1.1, WT yeast gro inh 65* and Rad51 HR inh 3.
`Cc1oc(-c2ccccc2F)nc1CN1CCC(C(=O)NCCC2=CCCCC2)CC1` gave Lmaj promast 28, PMI act 1, Calpain2 inh -6, PMI act hi M6P 1, WT yeast gro inh 98* and Rad51 HR inh -4.
`O=C(NC1CCCCC1)c1ccc(CS(=O)(=O)Cc2ccccc2F)o1` gave Lmaj promast 3, PMI act 1, Calpain2 inh -13, PMI act hi M6P 0.9, WT yeast gro inh 2 and Rad51 HR inh -3.
CN(C)C(CNC(=O)/C=C/c1cccc(Cl)c1)c1ccccc1 (centres undefined) was read as Lmaj promast 75*, PMI act 0.9, Calpain2 inh -17, PMI act hi M6P 0.9, WT yeast gro inh 0 and Rad51 HR inh -2.
`CCOC(=O)C1(Cc2cccc(Cl)c2)CCCN(C(=O)C2CC2)C1` (centres undefined) gave Lmaj promast -1, PMI act 0.9, Calpain2 inh -20, PMI act hi M6P 0.9, WT yeast gro inh -2 and Rad51 HR inh 30.
Screening COc1ccc(CCNC(=O)c2cc(-c3cc(Cl)ccc3O)n[nH]2)cc1OC returned Calpain2 inh -2.
For COc1ccc(CCN(C)C(=O)C2CCN(Cc3ccccc3)CC2)cc1OC the results were Lmaj promast -5, PMI act 0.9, Calpain2 inh -15, PMI act hi M6P 1, WT yeast gro inh -1 and Rad51 HR inh 4.
